A short description of data set [1]: In vitro toxicity against burst forming unit erythroid (BFU-E). The conditions noted are these: human, burst forming unit erythroid (BFU-E) progenitor cells.
Data set [2] in a line: In vitro toxicity against colony forming unit granulocyte macrophage (CFU-GM). The data set is classed as cell-based. The conditions noted are these: human.
A further data set concerns MRC5. As to the kind of experiment: In vitro antiviral activity against Human cytomegalovirus (HCMV)strain AD169 in MRC-5 lung fibroblasts using a DNA-hybridization assay. The data set is classed as functional, cell-based. In a few lines:
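HCMV strain AD169 grown in MRC-5 human lung fibroblasts; viral DNA read out by DNA hybridization. Each drug concentration tested in triplicate. IC50 derived by probit linear regression, and reported values span 7 to 12 independent experiments with standard errors.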

Another data set relates to CCRF-CEM. As to the kind of experiment: The compound is evaluated for toxicity in CEM cells. The conditions noted are these: Homo sapiens. The data set is classed as cell-based.
The test system of a further data set is IM-9. As to the kind of experiment: The compound is evaluated for toxicity in IM-9 cells. The data set is classed as cell-based. The conditions noted are these: Homo sapiens.
The subject of a further data set is MOLT-4. As to the kind of experiment: The compound is evaluated for toxicity in MOLT-4 cells. The note with it: Homo sapiens. The data set is classed as cell-based.

One may read the IC50 as the concentration at which inhibition is half-maximal. A low value points to greater potency in that assay.

Consider `Nc1nc2c(ncn2COC(CO)CO)c(=O)[nH]1` [GANCICLOVIR], for which the IC50 in data set [1] is 29 µM; in data set [2], 19 µM; with MRC5 it was 1.7 µM.

Consider `Nc1nc2c(ncn2CO[C@@H](CO)CCP(=O)(O)O)c(=O)[nH]1`, for which the IC50 was 126 µM in data set [1]; over 100 µM with CCRF-CEM; 96 µM in data set [2]; over 100 µM in the data set with IM-9; 1.7 µM in the data set on MRC5; over 100 µM with MOLT-4.

As to `CCOP(=O)(O)CC[C@H](CO)OCn1cnc2c(O)nc(N)nc21`, in the data set on MRC5, the IC50 came out at 6.8 µM.

With `Nc1nc(O)c2ncn(COC(CO)CCP(=O)(O)O)c2n1` (stereo not drawn), the IC50 in data set [1] came out at 200 µM; in data set [2], 280 µM; with MRC5 it was 5.6 µM.

(Values after ChEMBL document CHEMBL1127652, “An enantiospecific synthesis of the human cytomegalovirus antiviral agent [(R)-3-((2-amino-1,6-dihydro-6-oxo-9H-purin-9-yl)methoxy)-4- hydroxybutyl]phosphonic acid” (J Med Chem, 1994).)
